Drawing on ChEMBL document CHEMBL1137768, “Synthesis and in vitro anti Mycobacterium tuberculosis activity of a series of phthalimide derivatives” (Bioorg Med Chem, 2009), this text covers IC50 and MIC for twelve compounds.

Structures are written as SMILES. Converted amounts (≈) assume the structure as drawn.

One assay has as its system J774. Nature of the assay: Cytotoxicity against mouse J774 cells after 24 hrs. In kind it is cell-based. Particulars: J774, 24 h. The method, boiled down:
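J774 cells kept in RPMI with 10% FBS at 37 °C, 5% CO2, then seeded and allowed to adhere for 24 h. Exposed 24 h to compound at 625 down to 0.6 (twofold series). Resazurin added for 6 h and fluorescence read at 530/590 nm. IC50 taken as concentration giving 50% viability relative to control.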
For orientation: IC50 means the concentration at which inhibition is half-maximal. Take `O=C(NN1C(=O)c2ccccc2C1=O)c1ccncc1`: the IC50 was determined as 625 µg/mL (≈ 2340 µM).
The compound `Nc1ccc(S(=O)(=O)c2ccc(N3C(=O)c4ccccc4C3=O)cc2)cc1` showed an IC50 of 312 µg/mL (≈ 826 µM).
In the case of `O=C1c2ccccc2C(=O)N1c1ccc(S(=O)(=O)Nc2ncccn2)cc1`, the IC50 was determined as 312 µg/mL (≈ 822 µM).

For a further assay, the system named is Mycobacterium tuberculosis. Nature of the assay: Antimycobacterial activity against Mycobacterium tuberculosis H37Rv ATCC 27294 after 7 days by Microplate Alamar blue assay. Particulars: H37Rv ATCC 27294, 168 h. In kind it is functional. Summed up: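 DMSO stocks diluted in Middlebrook 7H9 with OADC to final 0.15–250 µg/mL. Inoculum matched to McFarland No. 1, diluted 1:25, then added with compound in 96-well plates. Triplicates incubated 7 days at 37 °C, then resazurin added. Fluorescence read at 530/590 nm. MIC = lowest concentration giving 90% growth inhibition. Isoniazid standard run each time.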
(In general: Alamar Blue is a resazurin reagent that responds to reducing activity.)
As a reminder, the MIC is the lowest concentration that inhibits growth of the organism. Read a high MIC as a less susceptible organism. `O=C(NN1C(=O)c2ccccc2C1=O)c1ccncc1`: the MIC was determined as 5 µg/mL (≈ 18.7 µM).
On to `Cc1ccnc(NS(=O)(=O)c2ccc(N3C(=O)c4ccccc4C3=O)cc2)n1`, for which the MIC was more than 250 µg/mL.
`COc1cnc(NS(=O)(=O)c2ccc(N3C(=O)c4ccccc4C3=O)cc2)nc1` returned an MIC of more than 250 µg/mL.
Regarding `Cc1cc(NS(=O)(=O)c2ccc(N3C(=O)c4ccccc4C3=O)cc2)no1`, the MIC is 125 µg/mL (≈ 326 µM).
As to `Nc1ccc(S(=O)(=O)c2ccc(N3C(=O)c4ccccc4C3=O)cc2)cc1`, the lowest concentration to inhibit growth (MIC) was 7.8 µg/mL (≈ 20.6 µM). This MIC is about 16-fold lower than that of the compound before.
The compound `O=C1c2ccccc2C(=O)N1c1ccc(S(=O)(=O)Nc2ccccn2)cc1` showed an MIC of more than 250 µg/mL.
Same read-out and setting: in the case of `O=C1c2ccccc2C(=O)N1c1ccc(S(=O)(=O)Nc2ncccn2)cc1` it was 3.9 µg/mL (≈ 10.3 µM); in that of `Cc1cc(C)nc(NS(=O)(=O)c2ccc(N3C(=O)c4ccccc4C3=O)cc2)n1`, more than 250 µg/mL; in that of `O=C1c2ccccc2C(=O)N1c1ccc(S(=O)(=O)c2ccc(N3C(=O)c4ccccc4C3=O)cc2)cc1`, more than 250 µg/mL.
`NS(=O)(=O)c1ccc(N2C(=O)c3ccccc3C2=O)cc1` came in with a minimal inhibitory concentration (MIC) of more than 250 µg/mL.
`N=C(N)NS(=O)(=O)c1ccc(N2C(=O)c3ccccc3C2=O)cc1` returned an MIC of 125 µg/mL (≈ 363 µM).
In the case of `NNC(=O)c1ccncc1` [ISONIAZID], the MIC was 0.02 µg/mL (≈ 0.146 µM).
